Data taken from ChEMBL document CHEMBL4177753, “Structural Modification of Natural Product Ganomycin I Leading to Discovery of a α-Glucosidase and HMG-CoA Reductase Dual Inhibitor Improving Obesity and Metabolic Dysfunction in Vivo” (J Med Chem, 2018).
Active and inactive are the calls of the source. The rule behind the calls is not given here.

How the values were obtained:
Mus musculus [1] = assay: Hypoglycemic activity in C57BL/6J DIO mouse assessed as increase in insulin sensitive index at 0.3 to 3 mg/kg administered daily via oral gavage for 5 weeks; format: functional, organism-based
How it was run: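 Male high-fat-diet C57BL/6J mice, daily gavage at 0.3–3.0 mg/kg for 5 weeks. ISI calculated as […].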

Neisseria = assay: Decrease in Neisseri levels in cecum of ob/ob mouse at 3 mg/kg administered daily via oral gavage for 31 days by 16S rRNA gene high-throughput sequencing method; format: functional, organism-based
How it was run: (§1)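 Male ob/ob mice dosed daily by gavage at 1.0 or 3.0 mg/kg, compared with vehicle group. DNA extracted from about 150 mg caecum contents. 16S rRNA V3–V4 region amplified and sequenced on Illumina HiSeq PE250. Community compared by NMDS/MRPP; discriminant taxa identified by LEfSe.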

Mus musculus [2] = assay: Hypolipidemic activity in ob/ob mouse assessed as decrease in plasma triglyceride levels administered daily via oral gavage for 31 days; format: functional, organism-based
Mus musculus [3] = assay: Hypolipidemic activity in C57BL/6J DIO mouse assessed as decrease in plasma triglyceride levels at 0.3 to 3 mg/kg administered daily via oral gavage for 5 weeks; format: functional, organism-based
How it was run: (§2)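 High-fat-diet male C57BL/6J mice, n = 8 per group, daily gavage at 0.3–3.0 mg/kg in soybean vehicle for 5 weeks. Serum total cholesterol, triglycerides and free fatty acids measured.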

Mus musculus [4] = assay: Upregulation of Pparg mRNA expression in ob/ob mouse ileum at 3 mg/kg administered daily via oral gavage for 31 days by RNA-seq analysis; format: functional, organism-based
Lachnospiraceae [5] = assay: Increase in Lachnospiraceae levels in cecum of ob/ob mouse assessed as increase in level of gut butyrate at 3 mg/kg administered daily via oral gavage for 31 days by GC-MS analysis; format: functional, organism-based
How it was run: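 Feces collected from ob/ob mice after 3.0 mg/kg gavage treatment; samples lyophilized, ground, 40 mg powder extracted with 1 mL MeOH, sonicated, centrifuged; supernatant analysed for short-chain fatty acids by GC-MS.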

Mus musculus [6] = assay: Toxicity in C57BL/6J mouse assessed as effect on organ coefficients at 30 mg/kg administered daily via oral gavage for 3 months; format: organism-based; details: in vivo
How it was run: (§3)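 Long-term safety study in C57BL/6J mice, 20 male and 20 female, sorted by gender, blood glucose and body weight into four groups (n = 10 each). Treated groups of each sex got 30.0 mg/kg daily by oral gavage in soybean vehicle. Vehicle groups got an equal volume of soybean. Dosing ran three months, with behavior, survival, body weight, blood glucose, liver function and organ coefficients recorded.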

Mus musculus [7] = assay: Toxicity in C57BL/6J mouse assessed as effect on free diet blood glucose levels at 30 mg/kg administered daily via oral gavage for 3 months; format: organism-based; details: in vivo; how it was run: as §3
Mus musculus [8] = assay: Hypolipidemic activity in ob/ob mouse assessed as decrease in serum total cholesterol levels administered daily via oral gavage for 31 days; format: functional, organism-based
Mus musculus [9] = assay: Hypoglycemic activity in ob/ob mouse assessed as decrease in fasting blood glucose levels administered daily via oral gavage for 28 days; format: functional, organism-based
How it was run: (§4)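 Male ob/ob mice, n = 10 per group, daily gavage at 0.3, 1.0 or 3.0 mg/kg in soybean vehicle. Fasting and free-diet blood glucose and HbA1c measured.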

Mus musculus [10] = assay: Antiobesity activity in ob/ob mouse assessed as cumulative food intake at 3 mg/kg administered daily via oral gavage for 25 days relative to vehicle-treated control
Mus musculus [11] = assay: Hypoglycemic activity in ob/ob mouse assessed as decrease in HbA1c levels administered daily via oral gavage for 31 days; format: functional, organism-based; how it was run: as §4
Mus musculus [12] = assay: Hypolipidemic activity in antibiotic-treated ob/ob mouse assessed as decrease in hepatic triglycerides levels at 3 mg/kg administered daily via oral gavage for 3 weeks; format: functional, organism-based
How it was run: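 Male ob/ob mice pretreated three weeks with ampicillin (1 g/L), vancomycin, neomycin, gentamycin and erythromycin. Groups of n = 8 given 3.0 mg/kg/day orally in soybean vehicle versus vehicle. Plasma and hepatic lipids, fasting glucose, OGTT (glucose 2 g/kg after overnight fast) and HbA1c measured.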

Mus musculus [13] = assay: Antiobesity activity in ob/ob mouse assessed as reduction in absolute fat mass at 3 mg/kg administered daily via oral gavage for 31 days; format: functional, organism-based
How it was run: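 Male ob/ob mice, n = 10 per group, grouped by blood glucose and body weight. Daily gavage at 0.3, 1.0 or 3.0 mg/kg in soybean vehicle, with soybean vehicle controls and C57BL/6J controls. Body weight, cumulative food intake, LEE index, fat mass and lean mass recorded. Mean ± SEM, one-way ANOVA with Tukey test.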

Mus musculus [14] = assay: Antiobesity activity in antibiotic-treated ob/ob mouse assessed as reduction in cumulative food intake at 3 mg/kg administered daily via oral gavage for 18 days; format: functional, organism-based
How it was run: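 Male ob/ob mice given drinking water with ampicillin (1 g/L), vancomycin and other antibiotics for three weeks. Groups of n = 8 were dosed at 3.0 mg/kg/day by mouth in soybean vehicle, alongside non-antibiotic ob/ob groups. Weight gain and food intake recorded.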

Oscillibacter = assay: Decrease in Oscillibacter levels in cecum of ob/ob mouse at 3 mg/kg administered daily via oral gavage for 31 days by 16S rRNA gene high-throughput sequencing method; format: functional, organism-based; how it was run: as §1
Mus musculus [15] = assay: In vivo inhibition of alpha-glucosidase activity in ob/ob mouse assessed as reduction of blood glucose AUC at 0.3 to 3 mg/kg administered daily via oral gavage for 30 days by OSTT; format: functional, organism-based
How it was run: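 Male ob/ob mice given 0.3–3.0 mg/kg daily by gavage; after overnight fast, sucrose (OSTT) or maltose (OMTT) 4.0 g/kg given orally; blood glucose by glucose meter at 0, 40, 80 and 120 min; AUC calculated from the time course.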

Mus musculus [16] = assay: Downregulation of Tnfa mRNA expression in ob/ob mouse ileum at 3 mg/kg administered daily via oral gavage for 31 days by RNA-seq analysis; format: functional, organism-based
Mus musculus [17] = assay: Hypolipidemic activity in C57BL/6J DIO mouse assessed as decrease in serum total cholesterol levels at 0.3 to 3 mg/kg administered daily via oral gavage for 5 weeks; format: functional, organism-based; how it was run: as §2
Mus musculus [18] = assay: Upregulation of occludin mRNA expression in ob/ob mouse ileum at 3 mg/kg administered daily via oral gavage for 31 days by RNA-seq analysis; format: functional, organism-based
Mus musculus [19] = assay: Toxicity in C57BL/6J mouse assessed as effect on plasma AST levels at 30 mg/kg administered daily via oral gavage for 3 months; format: organism-based; details: in vivo; how it was run: as §3
Lachnospiraceae [20] = assay: Increase in Lachnospiraceae levels in cecum of ob/ob mouse at 1 to 3 mg/kg administered daily via oral gavage for 31 days by 16S rRNA gene high-throughput sequencing method; format: functional, organism-based
How it was run: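 Caecum contents (about 150 mg) from ob/ob mice given 1.0 or 3.0 mg/kg by gavage; DNA extracted, 16S rRNA gene V3-V4 region amplified and sequenced on Illumina HiSeq PE250; community compared with vehicle group by NMDS/MRPP and LEfSe.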

Mus musculus [21] = assay: Hypolipidemic activity in ob/ob mouse assessed as decrease in plasma LDL-C levels at 3 mg/kg administered daily via oral gavage for 31 days relative to vehicle-treated control; format: functional; design: scale not given: the % may be the effect or the level left
Mus musculus [22] = assay: Upregulation of Muc-5 mRNA expression in ob/ob mouse ileum at 3 mg/kg administered daily via oral gavage for 31 days by RNA-seq analysis; format: functional, organism-based
[23] = Chemical stability of the compound at 0.4 mg/ml at room temperature after 3 weeks by HPLC method; format: physicochemical; details: 504 h

## CC(C)=CCC/C(C)=C/CCC1=C[C@H](c2ccc(C(C)(C)C)cc2)OC1=O
Mus musculus [1]
  Activity: Active
Neisseria
  Activity: Active
Mus musculus [2]
  Activity: Dose-dependent effect
Mus musculus [3]
  Activity: Active
Mus musculus [4]
  Activity: Active
Lachnospiraceae [5]
  Activity: Active
Mus musculus [6]
  Activity: Non-Toxic
Mus musculus [7]
  Activity: Non-Toxic
Mus musculus [8]
  Activity: Dose-dependent effect
Mus musculus [9]
  Activity: Dose-dependent effect
Mus musculus [10]
  Activity: 78%
Mus musculus [11]
  Activity: Dose-dependent effect
Mus musculus [12]
  Activity: inactive
Mus musculus [13]
  Activity: Active
Mus musculus [14]
  Activity: inactive
Oscillibacter
  Activity: Active
Mus musculus [15]
  inhibition: Active
Mus musculus [16]
  Activity: Active
Mus musculus [17]
  Activity: Active
Mus musculus [18]
  Activity: Active
Mus musculus [19]
  Activity: Non-Toxic
Lachnospiraceae [20]
  Activity: Active
Mus musculus [21]
  Activity: 51%
Mus musculus [22]
  Activity: Active
[23]
  Stability: Stable
